The results in this text go back to ChEMBL document CHEMBL1135638, “Synthesis, molecular modeling studies, and pharmacological activity of selective A(1) receptor antagonists” (J Med Chem, 2002).

Assay [1] deals with T1, Adenosine receptor A1 (Bos taurus) (UniProt P28190).
T1 sequence (whole entry): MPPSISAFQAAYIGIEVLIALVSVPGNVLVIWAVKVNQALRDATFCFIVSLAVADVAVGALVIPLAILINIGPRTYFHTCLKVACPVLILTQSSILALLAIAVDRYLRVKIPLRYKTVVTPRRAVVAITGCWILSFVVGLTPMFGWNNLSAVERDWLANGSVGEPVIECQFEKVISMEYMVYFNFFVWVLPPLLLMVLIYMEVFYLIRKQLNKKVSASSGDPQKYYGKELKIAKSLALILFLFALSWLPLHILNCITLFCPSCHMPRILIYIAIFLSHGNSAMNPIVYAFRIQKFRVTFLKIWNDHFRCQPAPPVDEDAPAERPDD
The experiment in a line: Percent inhibition of specific [3H]CHA binding on Adenosine A1 receptor in bovine cortical membranes at 10 uM concentration. The assay is classed as cell membranes.

Assay [2] relates to Adenosine receptor A2a (Bos taurus). The experiment in a line: Percent inhibition of specific [3H]-CGS-21,680 binding to adenosine A2A receptors in bovine striatal membranes at 10 uM concentration.
Assay [3] deals with T2, Adenosine receptor A1 (Bos taurus, UniProt P28190).
T2 sequence (P28190 whole entry): T1 sequence (whole entry)
Put plainly: Binding affinity to Adenosine A1 receptor in bovine cortical membranes by [3H]N6-cyclohexyl adenosine displacement. The assay is classed as cell membranes.

Assay [4] deals with T2, Adenosine receptor A1. The experiment in a line: Binding affinity at bovine Adenosine A1 receptor.
In assay [5] the target is T3, Adenosine receptor A1 (Rattus norvegicus, UniProt P25099).
T3 sequence (P25099 whole entry): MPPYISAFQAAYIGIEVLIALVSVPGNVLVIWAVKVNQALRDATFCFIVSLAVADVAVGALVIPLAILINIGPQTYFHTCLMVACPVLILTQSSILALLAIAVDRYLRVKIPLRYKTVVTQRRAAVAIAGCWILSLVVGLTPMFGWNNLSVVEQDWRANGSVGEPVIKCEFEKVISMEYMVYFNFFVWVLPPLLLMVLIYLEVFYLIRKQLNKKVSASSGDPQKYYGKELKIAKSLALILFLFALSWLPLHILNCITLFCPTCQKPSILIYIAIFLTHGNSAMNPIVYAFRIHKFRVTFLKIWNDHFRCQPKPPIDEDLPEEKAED
The experiment in a line: Binding affinity against rat Adenosine A1 receptor.

The target of assay [6] is T2, Adenosine receptor A1. The experiment in a line: Displacement of [3H]DPCPX from Adenosine A1 receptor of bovine cortical membranes without GTP. In a few lines:
(§1)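 [3H]DPCPX displacement from bovine cortical membranes, method of Pirovano et al., run with and without 1 mM GTP. Values from three separate experiments, mean ± SEM.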
For orientation: In a radioligand displacement assay an active substance lowers the binding of a labelled ligand.

For assay [7], the target named is T2, Adenosine receptor A1. The experiment in a line: Displacement of [3H]DPCPX from Adenosine A1 receptor of bovine cortical membranes with 1 mM GTP. In a few lines: as §1
The nature of assay [8]: Compound was evaluated for the inhibition of Adenylate cyclase activity. The format is functional.

On to `CCOC(=O)c1cnc2c(cnn2/C=C/c2ccccc2)c1NC1CC1`, for which the inhibition (commonly the share of the control response that was lost under treatment) in assay [1] is 67%; in assay [2], 0%.
For the compound `CCOC(=O)c1cnc2c(cnn2CC(Cl)COc2ccccc2)c1NCCc1ccccc1` (stereo not given), at Adenosine receptor A1 [3], the affinity, expressed as Ki, was 456 nM. The compound also had an inhibition in assay [2] of 5%.
Take `CCOC(=O)c1cnc2c(cnn2CC(Cl)COc2ccccc2)c1N1CCOCC1` (stereo not given): the results for the inhibition in assay [1] and in assay [2] were 40% and 0%, respectively.
On the same counts, the results for `CCOC(=O)c1cnc2c(cnn2/C=C/c2ccccc2)c1N1CCCC1` are 39% and 0%.
On to `CCCSc1nc(SC(CC)C(N)=O)nc2c1ncn2-c1ccccc1` (stereo not given), for which the affinity on Adenosine receptor A1 [4] corresponds to a Ki of 29.5 nM.
In the case of `FC(F)(F)c1nnc2c(NC3CCCC3)nc3ccccc3n12`, the affinity at Adenosine receptor A1 [4], expressed as Ki, was 7.3 nM.
As for `CCOC(=O)c1cnc2c(cnn2CC(Cl)COc2ccccc2)c1NC1CC1` (stereo not given), the Ki (usually the equilibrium dissociation constant of an inhibitor or competing ligand from its target) on Adenosine receptor A1 [3] stood at 1050 nM. In addition, in assay [2], the inhibition was 34%.
As for `Cc1nn(C)c2c(=O)[nH]c(-c3ccc(Cl)cc3N)nc12`, at Adenosine receptor A1 [4], the Ki was 176 nM.
Same read-out and setting: with `Nc1nc2ccc(Cl)cc2n2nc(-c3ccccc3F)nc12` the figure was 13 nM.
Same read-out and setting: with `c1ccc(-c2nc3c(NC4CCCC4)[nH]c4ccccc4c-3n2)cc1` the figure was 10 nM.
On to `CCOC(=O)c1cnc2c(cnn2CC(Cl)c2ccccc2)c1NCCc1ccccc1` (stereo not given), for which the Ki on Adenosine receptor A1 [5] worked out at 73 nM; at Adenosine receptor A1 [6], 69.7 nM; at Adenosine receptor A1 [7] it was 56 nM. The IC50 – broadly, the concentration at which inhibition is half-maximal – in assay [8] was found to be 52.2 nM.
In the case of `O=C(/C=C/C1=CC=CN2N=C(c3ccccc3)CC12)N1CCCC[C@H]1CCO` (stereo not given in full), the affinity at Adenosine receptor A1 [4] corresponds to a Ki of 0.49 nM.
On the same count and under the same terms, with `CCCn1c(=O)c2[nH]c(C3CCC(=O)C3)nc2n(CCC)c1=O` (stereo not given) the figure was 15 nM.
Same read-out and setting: with `C[C@H](c1ccccc1)n1c2ccccc2c2c(N)nc(-c3ccccc3)nc21` the figure was 2.6 nM; with `Nc1nc(-c2ccncc2)nc2c1c1c(n2-c2ccccc2)CCCC1`, 600 nM; with `COc1ccc(-c2nc(N)c3c(C)c(C)n(C(C)c4ccccc4)c3n2)cc1` (stereo not given), 101 nM.
`CCCNc1c(C(=O)OCC)cnc2c1cnn2/C=C/c1ccccc1`: the values for the inhibition in assay [1] and in assay [2] were 40% and 0%, respectively.
The matching figures for `CCOC(=O)c1cnc2c(cnn2/C=C/c2ccccc2)c1NC1CCCCC1`: 21% and 0%.
On the same counts, the results for `CCOC(=O)c1cnc2c(cnn2CC(Cl)COc2ccccc2)c1NCc1ccccc1` (stereo not given) are 36% and 12%.
Take `CN1C=NC2C(NC3CCCC3)=NC=NC21` (stereo not given): affinity on Adenosine receptor A1 [4] was put at a Ki of 540 nM.
As for `CCOC(=O)c1cnc2c(cnn2CC(Cl)c2ccccc2)c1N1CCCC1` (stereo not given), the Ki stood at 140 nM on Adenosine receptor A1 [5], 103 nM on Adenosine receptor A1 [6] and 90 nM at Adenosine receptor A1 [7]. Besides, the IC50 in assay [8] is 154 nM.
For the compound `CCOC(=O)c1cnc2c(cnn2CC(Cl)COc2ccccc2)c1N1CCCC1` (stereo not given), the inhibition in assay [1] turned out to be 33%; in assay [2], 15%.
The compound `CCOCCNc1c(C(=O)OCC)cnc2c1cnn2CC(Cl)COc1ccccc1` (stereo not given) showed a Ki on Adenosine receptor A1 [3] of 2690 nM.
Regarding `CCOC(=O)c1cnc2c(cnn2CC(Cl)c2ccccc2)c1N1CCCCC1` (stereo not given), the inhibition in assay [1] amounted to 41%; in assay [2], 23%.
`Cc1cnc2c(NC3CCCC3)nc3ccccc3n12` yielded an inhibition constant Ki on Adenosine receptor A1 [4] of 7.9 nM.
Regarding `CCCCNc1c(C(=O)OCC)cnc2c1cnn2/C=C/c1ccccc1`, the inhibition in assay [1] turned out to be 60%; in assay [2] it was 0%.
As to `CCOC(=O)c1cnc2c(cnn2CC(Cl)c2ccccc2)c1NCc1ccccc1` (stereo not given), the inhibition in assay [2] was 0%.
Turning to `CCOC(=O)c1cnc2c(cnn2/C=C/c2ccccc2)c1N1CCOCC1`, the inhibition came out at 40% in assay [1] and 0% in assay [2].
Consider `CCCCNc1c(C(=O)OCC)cnc2c1cnn2CC(Cl)COc1ccccc1` (stereo not given), for which the affinity at Adenosine receptor A1 [3] corresponds to a Ki of 1220 nM. This compound displayed an inhibition in assay [2] of 23%.
For the compound `CCOC(=O)c1cnc2c(cnn2/C=C/c2ccccc2)c1NCCc1ccccc1`, the results for the inhibition in assay [1] and in assay [2] were 58% and 2%, respectively.
Consider `CCOC(=O)c1cnc2c(cnn2CC(Cl)c2ccccc2)c1NC1CCCCC1` (stereo not given), for which the affinity on Adenosine receptor A1 [3] corresponds to a Ki of 1490 nM. In assay [2], this compound had an inhibition of 0%.
`CCOCCNc1c(C(=O)OCC)cnc2c1cnn2/C=C/c1ccccc1`: the inhibition was determined as 51% in assay [1] and 0% in assay [2].
`CCOC(=O)c1cnc2c(cnn2CC(Cl)COc2ccccc2)c1NC1CCCCC1` (stereo not given) came in with a Ki at Adenosine receptor A1 [3] of 3710 nM. Also, the inhibition in assay [2] worked out at 1%.
With `CCOC(=O)c1cnc2c(cnn2/C=C/c2ccccc2)c1NCc1ccccc1`, the inhibition in assay [1] amounted to 39%; in assay [2], 2%.
Consider `O=C(O)CCCn1nc(-c2c(-c3ccccc3)nn3ccccc23)ccc1=O`, for which the affinity at Adenosine receptor A1 [4] corresponds to a Ki of 6.6 nM.
In assay [2], `CCOC(=O)c1cnc2c(cnn2CC(Cl)c2ccccc2)c1N1CCOCC1` (stereo not given) registered an inhibition of 0%.
